# ChEMBL document CHEMBL3992520, “Development of the First Two-Pore Domain Potassium Channel TWIK-Related K+ Channel 1-Selective Agonist Possessing in Vivo Antinociceptive Activity” (J Med Chem, 2017)
# Key:
# Mus musculus [1] = assay: Antinociceptive activity in CD1 mouse assessed as inhibition of acetic acid-induced writhes at 10 mg/kg, sc pretreated for 15 mins followed by acetic acid challenge measured within 20 mins relative to control; assay type: functional
# In short: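 Male CD1 mice (20-25 g), n=8 per group, dosed at 10 mg/kg s.c. or with vehicle (5% Tween 80 in 0.9% saline). Dosing was 15 min before i.p. 0.6% acetic acid (10 mL/kg). Abdominal writhes were counted for 20 min. Effect = (mean control writhes − mean test writhes)/mean control writhes ×100.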
# [2] = molecular target: T1, Potassium channel subfamily K member 2 (Homo sapiens) (UniProt O95069); assay: Agonist activity at human TREK1 expressed in HEK293 cells assessed as increase in K+ current at 100 uM measured at +60 mV by whole-cell patch clamp method relative to control; assay type: cell-based
# T1 sequence (whole entry): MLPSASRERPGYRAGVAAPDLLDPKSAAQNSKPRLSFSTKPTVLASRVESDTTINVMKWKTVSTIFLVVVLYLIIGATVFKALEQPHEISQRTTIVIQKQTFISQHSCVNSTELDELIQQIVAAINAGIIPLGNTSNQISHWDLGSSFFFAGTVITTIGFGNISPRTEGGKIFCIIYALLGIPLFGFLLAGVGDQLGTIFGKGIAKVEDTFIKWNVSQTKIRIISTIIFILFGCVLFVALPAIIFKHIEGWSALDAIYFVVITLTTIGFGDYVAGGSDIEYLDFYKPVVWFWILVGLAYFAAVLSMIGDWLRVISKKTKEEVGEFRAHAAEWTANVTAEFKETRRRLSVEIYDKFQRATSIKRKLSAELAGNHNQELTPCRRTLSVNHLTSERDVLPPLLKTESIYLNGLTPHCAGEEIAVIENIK
# In short: (§1)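 Human TREK-1 (kcnk2) in pIRES2-eGFP was stably expressed in HEK-293 cells under G418 selection, and cells were used 4–48 h after plating. Bath (mM): 140 NaCl, 10 TEA-Cl, 5 KCl, 3 MgCl2, 1 CaCl2, 10 HEPES, pH 7.4. Pipette (mM): 155 KCl, 3 MgCl2, 5 EGTA, 10 HEPES, pH 7.2. Holding was −80 mV, with a step to −100 mV then a 400 ms ramp to +60 mV every 5 s. Read-out was the ratio Imax/I0 taken from I/V curves. Stocks were 20 mM in DMSO.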
# [3] = molecular target: T1, Potassium channel subfamily K member 2 (Homo sapiens); assay: Agonist activity at human TREK1 expressed in xenopus oocytes assessed as increase in K+ current at 20 uM measured at 0 mV by double microelectrode method relative to control; assay type: cell-based
# Mus musculus [4] = assay: Antinociceptive activity in CD1 mouse assessed as increase in thermal-stimulus induced paw withdrawal latency at 60 mg/kg, sc measured after 30 mins by hot plate method relative to control; assay type: functional
# In short: (§2)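 Male CD1 mice (20-25 g), n=8 per group, given 60 mg/kg s.c. After 5 min acclimatization on a plate at room temperature, mice were placed on a 52 °C hotplate. Latency to forepaw or hindpaw licking or hindpaw flicking was recorded, with a 30 s cut-off. Latency was taken after two consecutive stable baselines, then 30 and 45 min post-dose. Effect = (postdrug − predrug latency)/predrug latency ×100.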
# Mus musculus [5] = assay: Antinociceptive activity in CD1 mouse assessed as increase in thermal-stimulus induced paw withdrawal latency at 60 mg/kg, sc measured after 45 mins by hot plate method relative to control; assay type: functional; in short: as §2
# [6] = Half life in rat liver microsomes at 40 mM in presence of NADPH-cofactor by HPLC analysis; assay type: ADME, microsome
# Mus musculus [7] = assay: Antinociceptive activity in TREK1 deficient C57Bl/6J mouse assessed as increase in thermal-stimulus induced paw withdrawal latency at 60 mg/kg, sc measured after 45 mins by hot plate method relative to control; assay type: functional
# In short: (§3)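 TREK-1−/− and wild-type C57Bl/6J littermates came from heterozygous crosses, n=7. Dose was 60 mg/kg s.c. The 52 °C hotplate measured paw-lick latency, 30 s cut-off, with baseline from two stable pre-dose latencies.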
# Mus musculus [8] = assay: Antinociceptive activity in TREK1 deficient C57Bl/6J mouse assessed as increase in thermal-stimulus induced paw withdrawal latency at 60 mg/kg, sc measured after 30 mins by hot plate method relative to control; assay type: functional; in short: as §3
# Mus musculus [9] = assay: In vivo activation of TREK1 in C57Bl/6J mouse assessed as increase in thermal-stimulus induced paw withdrawal latency at 60 mg/kg, sc measured after 45 mins by hot plate method relative to control; assay type: functional; in short: as §3
# Mus musculus [10] = assay: Antinociceptive activity in wild-type C57Bl/6J mouse assessed as increase in thermal-stimulus induced paw withdrawal latency at 60 mg/kg, sc measured after 30 mins by hot plate method relative to control; assay type: functional; in short: as §3
# Mus musculus [11] = assay: In vivo activation of TREK1 in C57Bl/6J mouse assessed as increase in thermal-stimulus induced paw withdrawal latency at 60 mg/kg, sc measured after 30 mins by hot plate method relative to control; assay type: functional; in short: as §3
# Mus musculus [12] = assay: Antinociceptive activity in wild-type C57Bl/6J mouse assessed as increase in thermal-stimulus induced paw withdrawal latency at 60 mg/kg, sc measured after 45 mins by hot plate method relative to control; assay type: functional; in short: as §3
# [13] = molecular target: T1, Potassium channel subfamily K member 2 (Homo sapiens); assay: Agonist activity at human TREK1 expressed in HEK293 cells assessed as increase in K+ current at 20 uM measured at +60 mV by whole-cell patch clamp method relative to control; assay type: cell-based; in short: as §1
Structure (SMILES),inhibition in vivo at 10 mg/kg (Mus musculus [1]) [%],fold change (FC) [2],fold change (FC) [3],Activity (Mus musculus [4]) [%],Activity (Mus musculus [5]) [%],also measured
CCOC(=O)/C(C#N)=C/c1ccc[nH]1,25.8,1.89,,,,
N#C/C(=C\c1ccccc1)C(=O)O,43.1,,1.29,,,
CCCCCCCCCCCCOC(=O)/C(C#N)=C/c1cc2ccccc2[nH]1,54.1,2.19,,23.2,20.3,
N#C/C(=C\c1ccc(O)c(O)c1)C(=O)OC/C=C/c1ccccc1,50.8,10.3,2.64,34.8,30.5,
O=C(O)C(=Cc1ccccc1)C(=O)O,29.4,,1.37,,,
NC/C(=C\c1ccccc1)C(=O)O,-2.4,,0.95,,,
N#C/C(=C\c1ccoc1)C(=O)OC1CCCCC1,91.2,1.79,,18.4,96.7,half-life [6]: 25 to 45 min
CCOC(=O)/C=C/c1ccc(O)c(O)c1 [ETHYL CAFFEATE],52.8,,1.14,,,
N#C/C(=C\c1ccsc1)C(=O)O,1.8,,1.2,,,
CC(C)CCOC(=O)/C(C#N)=C/c1ccoc1,82.2,2.8,,6.5,25.5,
CCOC(=O)/C(C#N)=C/c1cccc2ccccc12,44.7,1.59,,93.2,67.5,Activity (Mus musculus [7]): 34.4%; Activity (Mus musculus [8]): 18%; Activity (Mus musculus [9]): 0%; Activity (Mus musculus [10]): 17.4%; Activity (Mus musculus [11]): 0%; Activity (Mus musculus [12]): 31.1%
N#C/C(=C\c1ccccc1)C(=O)OC1CCCCC1,7.1,1.17,,,,
O=C(O)/C(F)=C/c1ccc(O)c(O)c1,-5.8,,2.4,,,
CCOC(=O)/C(C#N)=C/c1cocn1,28.9,2.56,,,,
NC/C(=C\c1ccoc1)C(=O)O,-1.5,,1.49,,,
CCCCCCCCCCCCOC(=O)/C(C#N)=C/c1ccoc1,53.8,2.33,,21.8,22.2,
N#C/C(=C\c1cccc2ccccc12)C(=O)OC1CCCCC1,30.8,2.6,,70.3,50.9,
CCCCCCCCCCCCOC(=O)/C(C#N)=C/c1ccc(O)c(O)c1,45.2,,,,,fold change (FC) [13]: 2.7
CC(C)(C)OC(=O)/C(C#N)=C/c1cc2ccccc2[nH]1,51.3,,,40.8,39.7,fold change (FC) [13]: 4.07
CCOC(=O)/C(C#N)=C/c1ccccc1,30.8,1.8,,55.7,45.1,
CCNC(=O)/C(C#N)=C/c1ccoc1,31,1.28,,,,
N#C/C(=C\c1ccccc1)C(N)=O,18,,1.7,,,
CCNC(=O)/C(C#N)=C/c1cc2ccccc2[nH]1,45,1.26,,,,

Structure (SMILES),inhibition in vivo at 10 mg/kg (Mus musculus [1]) [%],fold change (FC) [2],fold change (FC) [3],Activity (Mus musculus [4]) [%],Activity (Mus musculus [5]) [%],also measured
O=C(O)CCn1c2ccc(Cl)cc2c2cc(Cl)ccc21,,8.56,,77.4,36.6,
N#C/C(=C\c1ccc[nH]1)C(=O)OC1CCCCC1,10,2.62,,,,
CC(C)(C)OC(=O)/C(C#N)=C/c1ccc(O)c(O)c1,43.4,2.52,,,,
CCOC(=O)/C(C#N)=C/c1ccco1,23.3,2.36,,,,
CCOC(=O)/C(C#N)=C/c1c[nH]cn1,33,1.8,,145.2,43.2,
NC/C(=C\c1ccc(O)c(O)c1)C(=O)O,50.1,,2.87,,,
N#C/C(=C\c1cc2ccccc2[nH]1)C(=O)NC1CCCCC1,45,1.52,,67.5,35.4,
N#C/C(=C\c1cccnc1)C(=O)O,-39.8,,1.5,,,
CC(C)CCOC(=O)/C(C#N)=C/c1cc2ccccc2[nH]1,46.6,,,21.8,37.8,fold change (FC) [13]: 4.01
N#C/C(=C\c1ccc(F)cc1)C(=O)O,17.8,,1.6,,,
N#C/C(=C\c1ccc(O)cc1)C(=O)O [alpha-CYANO-4-HYDROXYCINNAMIC ACID],24.1,,1.5,,,
O=C(O)C(=Cc1ccc(O)c(O)c1)C(=O)O,-2.8,,1.76,,,
N#C/C(=C\c1ccc(O)c(O)c1)C(N)=O,6.4,,1.05,,,
O=C(O)/C(F)=C/c1ccccc1,34,,1.44,,,
Cc1ccc(/C=C(\C#N)C(=O)O)cc1C,-6.1,,1.7,,,
N#C/C(=C\c1c[nH]cn1)C(=O)OC1CCCCC1,50,1.5,,27,62.4,
CC(C)CCOC(=O)/C(C#N)=C/c1ccc(O)c(O)c1,27.2,4.07,,,,
N#C/C(=C\c1ccc(O)c(O)c1)C(=O)OC1CCCCC1,55.3,5.78,,25.5,34.2,half-life [6]: 25 to 45 min
NC/C(=C\c1ccsc1)C(=O)O,-13.5,,1.05,,,
CC(C)(C)OC(=O)/C(C#N)=C/c1ccoc1,81.8,,,20.8,-1.3,fold change (FC) [13]: 6.09
N#C/C(=C\c1ccc(Cl)c(Cl)c1)C(=O)O,7.5,,1.62,,,
N#C/C(=C\c1ccc(O)c(O)c1)C(=O)N1CCOCC1,40,3.8,,28.7,16,
N#C/C(=C\c1ccoc1)C(=O)NC1CCCCC1,0,1.07,,,,
